Compounds with a hit are over-represented: about 1.4% of the library has one in this group of screens.
Tn6 DDE FP = disrupts Tn6 cyclic peptide binding to fibrin D-Dimer-E complex; P02675; actives 0.21% (n = 370,000); Fibrin DD(E) TRITC-Tn6 fluorescence polarization displacement; inhibition, % at 8.3 µM;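 active = inhibition above a per-campaign cutoff: mean of compounds within control limits plus 3 SD, cut at about 15% in these data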;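 also: 0% = median of all compound wells on the plate and 100% = blocking peptide control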
Target sequence (P02675 whole entry, looked up): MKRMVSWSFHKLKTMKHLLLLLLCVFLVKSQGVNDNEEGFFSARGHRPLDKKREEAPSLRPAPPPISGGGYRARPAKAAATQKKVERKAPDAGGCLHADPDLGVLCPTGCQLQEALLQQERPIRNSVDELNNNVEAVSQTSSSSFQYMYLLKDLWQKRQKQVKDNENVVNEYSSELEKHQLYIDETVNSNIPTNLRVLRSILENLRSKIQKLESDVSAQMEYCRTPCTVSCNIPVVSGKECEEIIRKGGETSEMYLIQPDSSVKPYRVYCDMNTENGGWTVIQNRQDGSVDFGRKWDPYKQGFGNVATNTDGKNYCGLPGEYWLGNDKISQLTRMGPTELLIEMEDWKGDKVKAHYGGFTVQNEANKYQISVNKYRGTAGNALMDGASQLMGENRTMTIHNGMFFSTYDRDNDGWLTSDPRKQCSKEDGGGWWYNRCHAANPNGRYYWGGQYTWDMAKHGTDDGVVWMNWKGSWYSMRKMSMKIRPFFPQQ
Tn7 DDE FP = DD(E)-Tn7 binding inhibition, primary FP screen. FP displacement of FITC-Tn7 peptide from fibrin DD(E); 0% = median of compound wells per plate. inhibition, % at 8.3 µM. actives 0.13% (n = 370,000). AID 720508;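 active = inhibition above the mean of compounds falling within the control limits plus 3 SD of them, cut at about 14% in these data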;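 also: 0% = plate median of compound wells and 100% = 10 µM Aha-Tn7 peptide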
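Also added: labelled Tn7 tracer, 0.1 µM; Assay system: human fibrin DD(E) protein; Amount: 2 µM fibrin DD(E); Schedule: 10 min compound pre-incubation, 3 h probe incubation at room temperature; Repeats: one replicate per compound; Read-out basis: percent inhibition; Measured by: fluorescence polarization of the labelled Tn7 tracer.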
CAL PDZ FP-1 = human CAL PDZ-peptide interaction inhibition; Q9HD26; purified CAL PDZ, TMR-peptide fluorescence polarization, 1 h; inhibition, % at 20 µM; actives 0.02% (n = 330,000);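 active = highest replicate inhibition of at least 40%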;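 also: plate controls were DMSO neutral control wells for no effect and unlabeled competitor peptide control wells for full effect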
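System: tagged CAL PDZ domain. Schedule: 1 h room-temperature incubation prior to read. Signal: fluorescence polarization (mP). Measure: percent inhibition from loss of millipolarization.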
CAL PDZ FP-2 = inhibitors of human CAL PDZ peptide binding; purified CAL PDZ, TMR-peptide fluorescence polarization, 1 h; Q9HD26; inhibition, % at 24.9 µM; actives 0.92% (n = 300,000);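 active = mean inhibition of at least 30% with at least half of replicates also reaching 30%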;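 also: 0% = DMSO neutral control and 100% = excess unlabeled competitor peptide PRC23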
Arrestin-AP2 inh = human beta-arrestin and AP2 interaction inhibition; actives 0.31% (n = 340,000); FITC-arrestin peptide / GST-AP2 beads, flow cytometry; AP2 beta2 appendage carries R879A mutation; inhibition, % at 10 µM;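 active = inhibition above a set limit, near 3 SD of compounds lacking own fluorescence, cut at about 54% in these data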;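 also: plate controls were DMSO wells for no effect and 5 µM unlabelled arrestin peptide for full effect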
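Test system: GST-tagged AP2 beta2-adaptin appendage (R879A) on 4 µm glutathione beads; also added: fluorescein-tagged arrestin peptide at 50 nM final; timing: 12 min plus 1 h, RT; signal: flow cytometry, FL1 (488/535 nm); read-out: percent drop in bead-associated FITC signal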
DDE Tn6 FP ctr = counter-screen for inhibitors of Tn6 peptide binding to fibrin DD(E); inhibition, % at 8.3 µM; actives 2% (n = 680); shares compounds with Tn6 DDE FP; TRITC-Tn6 fluorescence polarization displacement; 0% = median of compound wells, not DMSO;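 active = inhibition above the mean of test compounds lying between the control limits plus 3 SD of those, cut at about 14% in these data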;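 also: 0% = median of compound wells and 100% = wells with Aha-Tn7 blocking peptide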
DDE Tn6 confirm = DD(E)-Tn6 binding inhibition, FP confirmation | shares compounds with Tn6 DDE FP | FP displacement of TRITC-Tn6 peptide from DD(E); 0% = per-plate median of test wells | inhibition, % at 8.3 µM | actives 10% (n = 680) | AID 720631;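 active = inhibition above the mean of compounds lying within the control limits plus 3 SD, cut at about 16% in these data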;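 also: 100% = high control wells holding a competing inhibitor peptide at 10 µM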
The depositor's hits bear a star; nt = no result shown.

SMILES	Tn6 DDE FP	Tn7 DDE FP	CAL PDZ FP-1	CAL PDZ FP-2	Arrestin-AP2 inh	DDE Tn6 FP ctr	DDE Tn6 confirm
O=S(=O)(Nc1ccc(Cl)cc1NS(=O)(=O)c1ccccc1)c1ccccc1	19*	9	1	nt	4	4	1
CNS(=O)(=O)c1cccc(C(=O)OC2CCOC2=O)c1 (stereo not given)	9	5	-2	-6	-9	nt	nt
CC(=O)c1ccc(NC(=S)NCCc2ccc(S(N)(=O)=O)cc2)cc1	15*	4	-4	10	4	-8	-12
Cc1cn([C@H]2C[C@H](O)[C@@H](/C=C/C(=O)NCCC(C)C)O2)c(=O)[nH]c1=O	15*	-7	nt	nt	nt	-9	-11
CCOc1ccc(Nc2ccc(N)c(S(=O)(=O)O)c2)cc1	22*	10	1	1	-2	-6	-11
COc1ccccc1N(C)S(=O)(=O)c1ccc(C(=O)OCC(=O)NCc2cccs2)cc1	-3	6	-2	0	4	nt	nt
O=C(CSc1nnc(SCc2cccc3ccccc23)s1)Nc1ccc(S(=O)(=O)Nc2nccs2)cc1	22*	-2	nt	nt	nt	7	17*
Cc1ccc(S(=O)(=O)N2CCN(C(=O)COC(=O)C3CCC3)CC2)cc1	18*	3	0	nt	33	11	4
COc1cc(OC)c(OC)cc1/C=N/NC(=O)CCc1c(C)n[nH]c1C	16*	4	0	nt	21	-1	-5
CCc1ccc(NC(=S)Nc2cc(OC)c(NC(=O)C(C)C)cc2OC)cc1	25*	-5	1	1	8	2	2
O=C(CSc1ccccc1)NC1CCCCN(Cc2ccc(Cl)cc2)C1=O (stereo not given)	-1	2	nt	nt	nt	nt	nt
CCOc1cc(CNCCCN2CCOCC2)ccc1OCC(=O)Nc1cccc2ccccc12	18*	10	-3	nt	6	-4	-5
COc1ccc(NCc2nnc(SCC(=O)NCc3ccco3)n2-c2ccccc2OC)cc1	17*	-7	-1	0	-6	-3	-4
Cc1ccc(Cl)cc1NC(=O)CN1C(=O)COc2ccc(S(=O)(=O)N3CCOCC3)cc21	16*	6	-2	-1	-4	1	-3
Cn1nc(-c2ccccc2)c(N2CCCCC2)cc1=O	1	0	-1	0	14	nt	nt
CN(C(=O)c1ccc(NC(=O)c2ccco2)cc1)c1ccccc1	5	0	0	-5	-13	nt	nt
c1ccc(OCc2nnc(SCc3nc4ccccc4[nH]3)n2-c2ccccc2)cc1	1	1	nt	nt	nt	nt	nt
CC(=O)NC(Cc1ccccc1)C(=O)N1CCN(C(=O)c2cccs2)CC1 (stereo not given)	17*	1	-1	6	31	-9	-8
COc1cc(NC(=O)CN(C)Cc2cccc(F)c2)c(C)cc1[N+](=O)[O-]	17*	-2	-2	0	5	9	3
COc1cccc(CNc2ncnc3cc(Cl)ccc23)c1	6	2	-3	-1	-1	nt	nt
CCOC(=O)[C@@]12CN(C(=O)OC(C)(C)C)CC=C1N(Cc1ccc(OC)cc1)C(=O)[C@H]2CC(=O)NCc1ccccc1	-11	8	nt	nt	nt	nt	nt
COc1ccc(C2C(C(=O)N3CCN(c4ccccc4Cl)CC3)CC(=O)N2c2ccc(OC)cc2)cc1 (stereo not given)	4	1	nt	nt	nt	nt	nt
CC(=O)CC[C@H]1CC[C@]2(CCCN(C(=O)C(C)(C)C)C2)O1	0	0	nt	nt	nt	nt	nt
CCOC(=O)[C@]12CCCCC/C=C\1N(CCc1ccc(Cl)cc1)C(=O)[C@H]2CC(=O)NCCCN1CCCC1=O	7	10	nt	nt	nt	nt	nt
CN1C(=O)N(C)C2(c3ccccc3)NC(=O)NC12c1ccccc1 (stereo not given)	3	-4	0	0	4	nt	nt
SMILES	Tn6 DDE FP	Tn7 DDE FP	CAL PDZ FP-1	CAL PDZ FP-2	Arrestin-AP2 inh	DDE Tn6 FP ctr	DDE Tn6 confirm
CCCS(=O)(=O)c1nc(S(=O)(=O)c2ccc(C)cc2)c(N2CCC(O)CC2)s1	3	-1	0	-2	-13	nt	nt
Cc1ccnc2nc(C(=O)OCC(=O)Nc3ccccc3C(C)(C)C)nn12	0	-1	-1	-4	-1	nt	nt
CC(Cl)C(=O)N1CCC(C(=O)NC2CCCc3ccccc32)CC1 (stereo not given)	0	-8	nt	nt	nt	nt	nt
CC(C1CC1)N(Cc1ccccc1)C(=O)NC(=O)c1ccccc1 (stereo not given)	18*	0	-1	-2	14	0	1
COC(=O)c1ccc(Cn2ccc3ccc(-c4ccc5ccn(C(=O)c6ccccc6OC)c5c4)cc32)cc1	9	4	nt	nt	nt	nt	nt
CCN(Cc1cn(Cc2ccccc2)nn1)S(=O)(=O)c1ccccc1Br	-3	-7	nt	nt	nt	nt	nt
Cc1ccc(CSc2ncn(-c3ccccc3)n2)cc1	16*	1	0	-11	-3	4	-2
CCOC(=O)c1ccc(NC(=O)CSc2nnc(-c3cc(-c4ccccc4)n[nH]3)n2N)cc1	3	-1	nt	nt	nt	nt	nt
COc1ccc(/C=N/NC(=O)CCc2c(C)n[nH]c2C)cc1OC	-2	2	-2	nt	-4	nt	nt
CCN1C(=O)CSc2ccc(C(=O)NCc3ccccc3)cc21	-4	-2	-2	-2	3	nt	nt
CC(C)(C)c1ccc(C#C[C@@H]2C=C[C@H]3OC(=O)CC/C=C/CCC(=O)OC[C@H]3O2)cc1	0	5	nt	nt	nt	nt	nt
CCN(CC)c1ccc2cc(C(C)=O)c(=O)oc2c1	-1	-23	-1	2	5	nt	nt
CCCC(NC(=O)CNC(=O)C(C)(C)C)C(=O)O (stereo not given)	16*	3	-2	-1	14	3	2
C=CCn1c(COc2ccc(C)cc2)nnc1SCC(=O)c1ccc(-c2ccccc2)cc1	-3	0	nt	nt	nt	nt	nt
NS(=O)(=O)c1ccc(NC(=O)Cc2cccs2)cc1	-1	-8	1	nt	-7	nt	nt
COC(=O)C1CN(C2CCCC2)CCS(=O)(=O)N1Cc1ccc(C)cc1 (stereo not given)	-1	3	nt	nt	nt	nt	nt
Cc1cc(C)n2c(Nc3c(C)cccc3C)c(-c3ccccn3)nc2n1	16*	6	nt	nt	nt	4	2
O=C1CC(N2CCCN(Cc3ccccc3)CC2)=NC(=O)N1c1ccc(Br)cc1	-2	-4	nt	nt	nt	nt	nt
Cc1nn(-c2ccccc2)c2c1C(c1ccc([N+](=O)[O-])cc1)C(C#N)=C(N)O2 (stereo not given)	16*	4	0	nt	-15	0	-2
COc1ccc(/C=C\C(=O)NCc2ccc3c(c2)cc(C)n3C)cc1OC	30*	-1	0	-2	6	1	5

Screening results deposited in PubChem by several laboratories.
